Read-outs that look alike come from different tables or passages of the source. Non-standard residues stand in square brackets, D forms with d. Residues, ends and D or L forms follow the SMILES beside them. Dip = N[C@H](C(=O)O)C(c1ccccc1)c1ccccc1; hArg = N=C(N)NCCCC[C@H](N)C(=O)O; Agp = N=C(N)NC[C@H](N)C(=O)O
Tests used:
[1] = tested on: human red blood cells (hRBC); experiment: Hemolytic activity; assay type: cell-based; details: concentration at which 50% hemolysis was observed
[2] = tested on: E. coli (ATCC 25922); details: cited from earlier work
[3] = tested on: S. aureus (ATCC 29213); details: cited from earlier work
[4] = tested on: MRSA (ATCC BAA-1556); details: cited from earlier work
[5] = tested on: human red blood cells (hRBC); details: cited from earlier work
[6] = tested on: P. aeruginosa (ATCC 27883); details: cited from earlier work
[7] = tested on: E. coli (ATCC BAA-2452); assay type: cell-based, Escherichia coli; details: E. coli (ATCC BAA-2452)
[8] = tested on: E. coli (ATCC BAA-2452) biofilm; experiment: Antibiofilm activity, XTT assay; assay type: cell-based, Escherichia coli
Method in brief: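 Bacterial suspensions at 5×10^5 CFU/mL in MH broth were grown 24 h at 37 °C to form biofilms, then washed twice with PBS. […] Biofilms were rewashed, then given XTT plus phenazine methosulfate for 1 h in the dark at 37 °C, and A492 was read. Percentage decrease versus untreated wells; triplicate, run twice.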

[9] = tested on: P. aeruginosa (ATCC 27883); details: highest MIC of three independent experiments
[10] = tested on: Klebsiella pneumonia (ATCC 13883)
[11] = tested on: Pseudomonas aeruginosa (ATCC BAA-1744), imipenem resistant; details: Imipenem resistant strain
[12] = tested on: Pseudomonas aeruginosa (ATCC 10145)
[13] = tested on: E. coli (ATCC 25922); details: highest MIC of three independent experiments
[14] = tested on: Escherichia coli (ATCC BAA-2452), NDM-1
[15] = tested on: S. aureus (ATCC 29213); details: highest MIC of three independent experiments
[16] = tested on: Klebsiella pneumonia (ATCC BAA-2470), carbapenem resistant; details: Carbapenem resistant strain
[17] = tested on: E. coli (ATCC 25922) and E. coli (ATCC BAA-2452); experiment: Resistance development study, repeated exposure; assay type: cell-based; details: E. coli strains; 18 exposures
[18] = tested on: Acinetobacter baumannii (ATCC BAA1605), ciprofloxacin resistant; details: Ciprofloxacin resistant strain

## N=C(N)NCCC[C@@H]1NC(=O)[C@H](CCCNC(=N)N)NC(=O)[C@H](CCCNC(=N)N)NC(=O)[C@H](C(c2ccccc2)c2ccccc2)NC(=O)[C@H](C(c2ccccc2)c2ccccc2)NC(=O)[C@H](Cc2c[nH]c3ccccc23)NC1=O [1a, c[Arg-Arg-Arg-Trp-Dip-Dip]] (cyclo([Dip][Dip]RRRW))
[1]
  HC50: 50 µg/mL

## N=C(N)NCCCC[C@@H]1NC(=O)[C@H](CCCNC(=N)N)NC(=O)[C@H](CCCCNC(=N)N)NC(=O)[C@H](C(c2ccccc2)c2ccccc2)NC(=O)[C@H](Cc2c[nH]c3ccccc23)NC(=O)[C@H](C(c2ccccc2)c2ccccc2)NC(=O)[C@H](CCCNC(=N)N)NC1=O [7c, c[hArg-Arg-hArg-Arg-Dip-Trp-Dip]] (cyclo([Dip]W[Dip][hArg]R[hArg]R))
[1]
  HC50: 160 µg/mL

## N=C(N)NCCC[C@@H]1NC(=O)[C@H](CCCNC(=N)N)NC(=O)[C@H](Cc2c[nH]c3ccccc23)NC(=O)[C@H](C(c2ccccc2)c2ccccc2)NC(=O)[C@H](C(c2ccccc2)c2ccccc2)NC(=O)[C@H](CCCNC(=N)N)NC(=O)[C@H](CCCNC(=N)N)NC1=O [3c, c[Arg-Arg-Arg-Arg-Dip-Dip-Trp]] (cyclo([Dip][Dip]WRRRR))
[1]
  HC50: 100 µg/mL

## N=C(N)NCCC[C@@H]1NC(=O)[C@H](CCCNC(=N)N)NC(=O)[C@H](C(c2ccccc2)c2ccccc2)NC(=O)[C@H](Cc2c[nH]c3ccccc23)NC(=O)[C@H](C(c2ccccc2)c2ccccc2)NC(=O)[C@H](CCCNC(=N)N)NC1=O [1b, c[Arg-Arg-Arg-Dip-Trp-Dip]] (cyclo([Dip]RRR[Dip]W))
[1]
  HC50: 75 µg/mL

## N=C(N)NCCC[C@@H]1NC(=O)[C@H](CCCNC(=N)N)NC(=O)[C@H](Cc2c[nH]c3ccccc23)NC(=O)[C@H](C(c2ccccc2)c2ccccc2)NC(=O)[C@H](C(c2ccccc2)c2ccccc2)NC(=O)[C@H](CCCNC(=N)N)NC1=O [1c, c[Arg-Arg-Arg-Dip-Dip-Trp]] (cyclo([Dip][Dip]WRRR))
[1]
  HC50: 65 µg/mL

## N=C(N)NC[C@@H]1NC(=O)[C@H](CNC(=N)N)NC(=O)[C@H](CNC(=N)N)NC(=O)[C@H](C(c2ccccc2)c2ccccc2)NC(=O)[C@H](Cc2c[nH]c3ccccc23)NC(=O)[C@H](C(c2ccccc2)c2ccccc2)NC(=O)[C@H](CNC(=N)N)NC1=O [7a, c[Agp-Agp-Agp-Agp-Dip-Trp-Dip]] (cyclo([Agp][Agp][Agp][Agp][Dip]W[Dip]))
[1]
  HC50: 240 µg/mL

## c[Arg-Arg-Arg-Arg-Nal-Nal-Nal] [8b]
[2]
  MIC E. coli (ATCC 25922): 25 µg/mL
[3]
  MIC S. aureus (ATCC 29213): 3.1 µg/mL
[4]
  MIC MRSA (ATCC BAA-1556): 3.1 µg/mL
[5]
  HC50: 80 µg/mL
[6]
  MIC P. aeruginosa (ATCC 27883): 12.5 µg/mL

## N=C(N)NCCC[C@@H]1NC(=O)[C@H](CCCNC(=N)N)NC(=O)[C@H](CCCNC(=N)N)NC(=O)[C@H](Cc2c[nH]c3ccccc23)NC(=O)[C@H](C(c2ccccc2)c2ccccc2)NC(=O)[C@H](Cc2c[nH]c3ccccc23)NC(=O)[C@H](CCCNC(=N)N)NC1=O [5a, c[Arg-Arg-Arg-Arg-Trp-Dip-Trp]] (cyclo([Dip]WRRRRW))
[1]
  HC50: 220 µg/mL

## cyclo(RRRR[Dip][Dip][Dip]) [8a]
[2]
  MIC E. coli (ATCC 25922): 12.5 µg/mL
[3]
  MIC S. aureus (ATCC 29213): 3.1 µg/mL
[4]
  MIC MRSA (ATCC BAA-1556): 3.1 µg/mL
[5]
  HC50: 70 µg/mL
[6]
  MIC P. aeruginosa (ATCC 27883): 12.5 µg/mL

## N=C(N)NCCC[C@@H]1NC(=O)[C@H](CCCNC(=N)N)NC(=O)[C@H](CCCNC(=N)N)NC(=O)[C@H](C(c2ccccc2)c2ccccc2)NC(=O)[C@H](C(c2ccccc2)c2ccccc2)NC(=O)[C@H](Cc2c[nH]c3ccccc23)NC(=O)[C@H](CCCNC(=N)N)NC1=O [3a, c[Arg-Arg-Arg-Arg-Trp-Dip-Dip]] (cyclo([Dip][Dip]RRRRW))
[1]
  HC50: 85 µg/mL

## Polymyxin B
[1]
  HC50: >500 µg/mL
[7]; CaCl2 2 mM
  MIC CaCl2: 0.7 µg/mL
[7]; KCl […]
  MIC KCl: 0.7 µg/mL
[7]; MH media without salt ions or serum
  MIC Control: 0.7 µg/mL
[7]; MgCl2 1 mM
  MIC MgCl2: 1.5 µg/mL
[7]; NH4Cl 6 mM
  MIC NH4Cl: 0.7 µg/mL
[7]; NaCl 150 mM
  MIC NaCl: 0.7 µg/mL
[7]; fetal bovine serum 25%
  MIC FBS (25%): 3.1 µg/mL
[8]; at 2× the MIC
  reduction in biofilm mass: 61%
[8]; at MIC
  reduction in biofilm mass: 46%
[9]
  MIC P. aeruginosa (ATCC 27883): 0.7 µg/mL
[10]
  MIC Klebsiella pneumonia (ATCC 13883): 6.2 µg/mL
[11]
  MIC Pseudomonas aeruginosa (ATCC BAA-1744): 0.7 µg/mL
[12]
  MIC Pseudomonas aeruginosa (ATCC 10145): 0.7 µg/mL
[13]
  MIC E. coli (ATCC 25922): 0.7 µg/mL
[14]
  MIC Escherichia coli (ATCC BAA-2452): 0.7 µg/mL
[15]
  MIC S. aureus (ATCC 29213): 0.7 µg/mL
[16]
  MIC Klebsiella pneumonia (ATCC BAA-2470): 1.5 µg/mL
[17]
  change in MIC after repeated exposure (resistance development): negligible changes in the MIC values
[18]
  MIC Acinetobacter baumannii (ATCC BAA1605): 0.7 µg/mL

## CC(C)C[C@@H]1NC(=O)[C@H](C(c2ccccc2)c2ccccc2)NC(=O)[C@H](CCCNC(=N)N)NC(=O)[C@H](CCCNC(=N)N)NC(=O)[C@H](CCCNC(=N)N)NC(=O)[C@H](CCCNC(=N)N)NC(=O)[C@H](C(c2ccccc2)c2ccccc2)NC1=O [6a, c[Arg-Arg-Arg-Arg-Dip-Leu-Dip]] (cyclo([Dip]L[Dip]RRRR))
[1]
  HC50: 155 µg/mL

Source: article PMC12207910 (European journal of pharmaceutical sciences : official …, 2024)
